From ChEMBL document CHEMBL3853311, “Deuterium-Labeled Precursor Feeding Reveals a New pABA-Containing Meroterpenoid from the Mango Pathogen Xanthomonas citri pv. mangiferaeindicae” (J Nat Prod, 2016)
The source made the active and inactive calls. The calls are words filed in the database; no cut-off is given here.

Columns and labels:
[1] = Cytotoxicity against human MDA-MB-231 cells assessed as decrease in cell viability after 48 hrs by MTT assay; type: functional, cell-based; conditions: MDA-MB-231, 48 h
Method in brief: (§1)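 Cells kept in DMEM/F12 with 10% FBS, 2 mM glutamine, penicillin/streptomycin at 37 °C, 5% CO2; exponential-phase cells seeded at 1 × 10^4/well for 24 h. Treated at 0.2, 2 and 20 μg/mL for 48 h at 37 °C; vehicle controls = 100% viability. Formazan dissolved in DMSO, read at 570 nm (620 nm reference). IC50 by four-parameter logistic fit, ≥3 independent measurements, ±95% CI.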

[2] = Cytotoxicity against human Caco2 cells assessed as decrease in cell viability after 48 hrs by MTT assay; type: functional, cell-based; conditions: Caco-2, 48 h; method in brief: as §1
[3] = Cytotoxicity against human HeLa cells assessed as decrease in cell viability after 48 hrs by MTT assay; type: functional, cell-based; method in brief: as §1
[4] = Cytotoxicity against human MCF7 cells assessed as decrease in cell viability after 48 hrs by MTT assay; type: functional, cell-based; conditions: MCF7, 48 h; method in brief: as §1
[5] = Cytotoxicity against human U87MG cells assessed as decrease in cell viability after 48 hrs by MTT assay; type: functional, cell-based, U-87MG ATCC; conditions: U-87 MG; method in brief: as §1
[6] = Cytotoxicity against HEK293 cells assessed as decrease in cell viability after 48 hrs by MTT assay; type: toxicity, cell-based; conditions: human; method in brief: as §1
[7] = Cytotoxicity against human A549 cells assessed as decrease in cell viability after 48 hrs by MTT assay; type: functional, cell-based; conditions: A549, 48 h; method in brief: as §1
[8] = Cytotoxicity against human MPanc96 cells assessed as decrease in cell viability after 48 hrs by MTT assay; type: functional, cell-based; conditions: MPANC96, 48 h; method in brief: as §1
[9] = Cytotoxicity against human PC3 cells assessed as decrease in cell viability after 48 hrs by MTT assay; type: functional, cell-based; conditions: PC-3, 48 h; method in brief: as §1
[10] = Cytotoxicity against human 253JBV cells assessed as decrease in cell viability after 48 hrs by MTT assay; type: functional, cell-based; method in brief: as §1
Homo sapiens [11] = species on record: Homo sapiens; test: Induction of autophagy in human 253JBV cells assessed as vacuole formation at 20 ug/ml after 48 hrs by microscopy; type: functional, cell-based
Method in brief: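 Bladder cells grown 48 h untreated or with 20 μg/mL test agent, then inspected for morphology and vacuoles by inverted light microscopy against the control group.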

MDA-MB-231 [12] = test: Induction of autophagy in human MDA-MB-231 cells assessed as conversion of LC3-1 to LC3-2 at IC50 to 2 times IC50 after 24 to 48 hrs by immunoblot analysis; type: functional, cell-based
Method in brief: (§2)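 Cells seeded at 2.5 × 10^5/well, treated 24 h later at 1/2 IC50, IC50 and 2× IC50 (legend says 24 h, methods 48 h). Controls: MG132 4.76 μg/mL, BafA1 0.1 μg/mL, DMSO. Lysed in RIPA with protease inhibitors, BCA protein assay, 30 μg on 15% Tris/glycine SDS-PAGE. Blotted for LC3-I/II, p62 and polyubiquitinated proteins with HRP secondary and ECL detection.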

HeLa [13] = test: Induction of autophagy in human HeLa cells assessed as conversion of LC3-1 to LC3-2 at IC50 to 2 times IC50 after 24 to 48 hrs by immunoblot analysis; type: functional, cell-based; method in brief: as §2
Homo sapiens [14] = species on record: Homo sapiens; test: Induction of autophagy in human 253JBV cells assessed as conversion of LC3-1 to LC3-2 at IC50 to 2 times IC50 after 24 to 48 hrs by immunoblot analysis; type: functional, cell-based; method in brief: as §2
MDA-MB-231 [15] = test: Induction of autophagy in human MDA-MB-231 cells assessed as decrease in p62 levels at 2 times IC50 after 24 to 48 hrs by immunoblot analysis; type: functional, cell-based; method in brief: as §2
Homo sapiens [16] = species on record: Homo sapiens; test: Induction of autophagy in human 253JBV cells assessed as decrease in p62 levels at 2 times IC50 after 24 to 48 hrs by immunoblot analysis; type: functional, cell-based; method in brief: as §2
HeLa [17] = test: Induction of autophagy in human HeLa cells assessed as decrease in p62 levels at IC50 after 24 to 48 hrs by immunoblot analysis; type: functional, cell-based; method in brief: as §2
MDA-MB-231 [18] = test: Induction of autophagy in human MDA-MB-231 cells assessed as decrease in polyubiquitinated protein levels at IC50 to 2 times IC50 after 24 to 48 hrs by immunoblot analysis; type: functional, cell-based; method in brief: as §2
Homo sapiens [19] = species on record: Homo sapiens; test: Induction of autophagy in human 253JBV cells assessed as decrease in polyubiquitinated protein levels at IC50 after 24 to 48 hrs by immunoblot analysis; type: functional, cell-based; method in brief: as §2
HeLa [20] = test: Induction of autophagy in human HeLa cells assessed as decrease in p62 levels at IC50 after 24 to 48 hrs by immunoblot analysis

SMILES	IC50 [1] [µM]	IC50 [2] [µM]	IC50 [3] [µM]	IC50 [4] [µM]	IC50 [5] [µM]	IC50 at 48 h [6] [µM]	IC50 [7] [µM]	IC50 [8] [µM]	IC50 [9] [µM]	IC50 [10] [µM]	Activity (Homo sapiens [11])	Activity (MDA-MB-231 [12])	Activity (HeLa [13])	Activity (Homo sapiens [14])	Activity (MDA-MB-231 [15])	Activity (Homo sapiens [16])	Activity (HeLa [17])	Activity (MDA-MB-231 [18])	Activity (Homo sapiens [19])	Activity (HeLa [20])
C=C1C(=O)O[C@@H]2C3O[C@]3(C)CC/C=C(\C)CC[C@@H]12 (stereo not given in full)	4.36	23.4	23.1	27.7	4.86	3.1	22	20.3	13	25.3										
C/C(=C\CC/C(C)=C/Cc1cc(C(=O)O)ccc1N)CC/C=C(\C)CC/C=C(\C)CCC(=O)O	12.9	25.9	18.2	> 42.8	> 42.8	6.45	25.8	36.4	42.3	36.5	Active	Active	Active	Active	Active	Active	Active	Active	Active	Active
